Assay results: ChEMBL document CHEMBL4038309, “Design and Synthesis of Chlorinated and Fluorinated 7-Azaindenoisoquinolines as Potent Cytotoxic Anticancer Agents That Inhibit Topoisomerase I” (J Med Chem, 2017)
Calls of active or inactive are those of the source. The calls are words filed in the database; no cut-off is given here.

Assays:
[1] = system: UACC-62; test: Antiproliferative activity against human UACC62 cells assessed as growth inhibition; assay type: functional
Summary of the method: (§1)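 NCI-60 screen: single-dose pre-screen at 10 μM, then five concentrations from 0.01 to 100 μM. Values beyond the tested range are recorded as 0.01 or 100 μM.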

[2] = system: MCF7; test: Antiproliferative activity against human MCF7 cells assessed as growth inhibition; assay type: functional; summary of the method: as §1
[3] = system: SF-539; test: Antiproliferative activity against human SF539 cells assessed as growth inhibition; assay type: functional; summary of the method: as §1
[4] = system: DU-145; test: Antiproliferative activity against human DU145 cells assessed as growth inhibition; assay type: functional; summary of the method: as §1
[5] = system: HOP-62; test: Antiproliferative activity against human HOP62 cells assessed as growth inhibition; assay type: functional; summary of the method: as §1
[6] = biological target: T1, DNA topoisomerase 1 (Homo sapiens) (UniProt P11387); test: Inhibition of recombinant Top1 (unknown origin) assessed as Top 1 mediated DNA cleavage using 3'-[32P]-labeled 117 bp DNA as substrate at 0.1 to 100 uM after 20 mins by PAGE analysis
T1 sequence (whole entry): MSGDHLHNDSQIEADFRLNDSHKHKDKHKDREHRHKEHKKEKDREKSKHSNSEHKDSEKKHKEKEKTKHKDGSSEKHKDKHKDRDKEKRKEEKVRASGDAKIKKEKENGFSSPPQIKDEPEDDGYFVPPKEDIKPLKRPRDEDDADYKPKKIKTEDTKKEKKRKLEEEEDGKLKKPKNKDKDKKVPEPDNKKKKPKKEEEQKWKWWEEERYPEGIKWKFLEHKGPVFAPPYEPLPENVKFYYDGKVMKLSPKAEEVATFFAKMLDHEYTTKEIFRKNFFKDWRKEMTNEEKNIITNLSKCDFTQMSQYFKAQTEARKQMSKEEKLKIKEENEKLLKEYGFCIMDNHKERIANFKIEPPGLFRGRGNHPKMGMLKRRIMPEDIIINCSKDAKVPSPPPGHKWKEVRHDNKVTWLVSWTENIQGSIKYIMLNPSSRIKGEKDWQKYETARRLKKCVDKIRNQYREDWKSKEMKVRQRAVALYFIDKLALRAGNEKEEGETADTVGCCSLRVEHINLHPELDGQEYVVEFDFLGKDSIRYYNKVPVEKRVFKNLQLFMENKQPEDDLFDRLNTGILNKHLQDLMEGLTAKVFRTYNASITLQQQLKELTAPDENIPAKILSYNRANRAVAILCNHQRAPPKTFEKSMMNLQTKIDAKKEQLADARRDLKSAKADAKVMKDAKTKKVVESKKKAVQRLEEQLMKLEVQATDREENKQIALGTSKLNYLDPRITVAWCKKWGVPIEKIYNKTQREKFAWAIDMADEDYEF
Summary of the method: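 About 2 nM 3'-[32P]-labeled DNA with recombinant Top1 in 10 mM Tris-HCl pH 7.5, 50 mM KCl, 5 mM MgCl2, 0.1 mM EDTA, 15 μg/mL BSA, 25 °C, 20 min. Compound at 0.1, 1, 10 and 100 μM. Stopped with 0.5% SDS and formamide dye, then run on 20% denaturing PAGE with phosphorimaging.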

[7] = system: OVCAR-3; test: Antiproliferative activity against human OVCAR3 cells assessed as growth inhibition; assay type: functional; summary of the method: as §1
[8] = system: HCT-116; test: Antiproliferative activity against human HCT116 cells assessed as growth inhibition; assay type: functional; summary of the method: as §1
[9] = system: SN12C; test: Antiproliferative activity against human SN12C cells assessed as growth inhibition; assay type: functional; summary of the method: as §1
[10] = Toxicity in zebrafish embryo assessed as survival at 1 uM preincubated for 1 hr measured after 24 hrs (reference value: 86.2 +/- 8.5%); parameters: species or system Danio rerio; conditions: zebrafish embryos
[11] = Toxicity in zebrafish embryo assessed as survival at 0.1 uM preincubated for 1 hr measured after 72 hrs (reference value: 82.5 +/- 8.4%); parameters: species or system Danio rerio; conditions: zebrafish embryos
[12] = Toxicity in zebrafish embryo assessed as survival at 1 uM preincubated for 1 hr measured after 72 hrs (reference value: 82.5 +/- 8.4%); parameters: species or system Danio rerio; conditions: zebrafish embryos
[13] = Toxicity in zebrafish embryo assessed as survival at 0.01 uM preincubated for 1 hr measured after 72 hrs (reference value: 82.5 +/- 8.4%); parameters: species or system Danio rerio; conditions: zebrafish embryos
[14] = Toxicity in zebrafish embryo assessed as survival at 0.01 uM preincubated for 1 hr measured after 120 hrs (reference value: 82.5 +/- 8.4%); parameters: species or system Danio rerio; conditions: zebrafish embryos
[15] = Toxicity in zebrafish embryo assessed as survival at 0.01 uM preincubated for 1 hr measured after 24 hrs (reference value: 86.2 +/- 8.5%); parameters: species or system Danio rerio; conditions: zebrafish embryos
[16] = Toxicity in zebrafish embryo assessed as survival at 0.1 uM preincubated for 1 hr measured after 48 hrs (reference value: 84.4 +/- 8.5%); parameters: species or system Danio rerio; conditions: zebrafish embryos
[17] = Toxicity in zebrafish embryo assessed as survival at 0.1 uM preincubated for 1 hr measured after 24 hrs (reference value: 86.2 +/- 8.5%); parameters: species or system Danio rerio; conditions: zebrafish embryos
[18] = Toxicity in zebrafish embryo assessed as survival at 0.1 uM preincubated for 1 hr measured after 96 hrs (reference value: 82.5 +/- 8.4%); parameters: species or system Danio rerio; conditions: zebrafish embryos
[19] = Toxicity in zebrafish embryo assessed as survival at 0.01 uM preincubated for 1 hr measured after 48 hrs (reference value: 84.4 +/- 8.5%); parameters: species or system Danio rerio; conditions: zebrafish embryos
[20] = Toxicity in zebrafish embryo assessed as survival at 1 uM preincubated for 1 hr measured after 48 hrs (reference value: 84.4 +/- 8.5%); parameters: species or system Danio rerio; conditions: zebrafish embryos
[21] = Toxicity in zebrafish embryo assessed as survival at 1 uM preincubated for 1 hr measured after 120 hrs (reference value: 82.5 +/- 8.4%); parameters: species or system Danio rerio; conditions: zebrafish embryos
[22] = Toxicity in zebrafish embryo assessed as survival at 10 uM preincubated for 1 hr measured after 24 to 120 hrs (reference value: 82.5 to 86.2%); parameters: species or system Danio rerio; conditions: zebrafish embryos
[23] = Toxicity in zebrafish embryo assessed as survival at 0.01 uM preincubated for 1 hr measured after 96 hrs (reference value: 82.5 +/- 8.4%); parameters: species or system Danio rerio; conditions: zebrafish embryos
[24] = Toxicity in zebrafish embryo assessed as survival at 0.1 uM preincubated for 1 hr measured after 120 hrs (reference value: 82.5 +/- 8.4%); parameters: species or system Danio rerio; conditions: zebrafish embryos
[25] = Toxicity in zebrafish embryo assessed as survival at 1 uM preincubated for 1 hr measured after 96 hrs (reference value: 82.5 +/- 8.4%); parameters: species or system Danio rerio; conditions: zebrafish embryos

Compound | GI50 [1] [nM] | GI50 [2] [nM] | GI50 [3] [nM] | GI50 [4] [nM] | GI50 [5] [nM] | Top1-mediated DNA cleavage activity (active/not active) [6] | GI50 [7] [nM] | GI50 [8] [nM] | GI50 [9] [nM] | also measured
COc1cnc2c(c1)C(=O)c1c-2n(CCCNC2=NCCS2)c(=O)c2cc(Cl)ccc12 | 95 | 36 | 470 | 92 | 42 | Active | 1300 | 350 |  | 
COc1cnc2c(c1)C(=O)c1c-2n(CCCN2CCNCC2)c(=O)c2cc(F)ccc12 | 1260 | 34 | 532 | 62 | 66 | inactive | 335 | 91 | 80 | 
COc1cnc2c(c1)C(=O)c1c-2n(CCCN2CCNCC2)c(=O)c2cc(Cl)ccc12 | 1430 | 89 | 1330 | 242 | 200 | inactive | 1430 | 298 | 489 | 
CCNCCCn1c2c(c3ccc(F)cc3c1=O)C(=O)c1cc(OC)cnc1-2 | 341 | 42 | 320 | 215 | 149 | Active | 282 | 136 | 151 | 
COc1cnc2c(c1)C(=O)c1c-2n(CCCn2ccnc2)c(=O)c2cc([N+](=O)[O-])ccc12 |  |  |  |  |  | Active |  |  |  | survival at 24 h, 1 µM [10]: 0%; survival at 72 h, 0.1 µM [11]: 0%; survival at 72 h, 1 µM [12]: 0%; survival at 72 h, 0.01 µM [13]: 45%; survival at 120 h, 0.01 µM [14]: 45%; survival at 24 h, 0.01 µM [15]: 62.5%; survival at 48 h, 0.1 µM [16]: 0%; survival at 24 h, 0.1 µM [17]: 5.6%; survival at 96 h, 0.1 µM [18]: 0%; survival at 48 h, 0.01 µM [19]: 55.6%; survival at 48 h, 1 µM [20]: 0%; survival at 120 h, 1 µM [21]: 0%; survival at 10 µM [22]: 0%; survival at 96 h, 0.01 µM [23]: 45%; survival at 120 h, 0.1 µM [24]: 0%; survival at 96 h, 1 µM [25]: 0%
COc1cnc2c(c1)C(=O)c1c-2n(CCCN2CCOCC2)c(=O)c2cc(F)ccc12 | 235 | 44 | 228 | 341 | 187 | Active | 250 | 115 | 320 | 
COc1cnc2c(c1)C(=O)c1c-2n(CCCNC2=NCCS2)c(=O)c2cc(F)ccc12 | 344 | 33 | 305 | 144 | 59 | Active | 567 | 82 | 238 | 
COc1cnc2c(c1)C(=O)c1c-2n(CCCN2CCCC2)c(=O)c2cc(Cl)ccc12 |  |  |  |  |  | Active |  |  |  | 
COc1cnc2c(c1)C(=O)c1c-2n(CCCNC(C)C)c(=O)c2cc(Cl)ccc12 | 303 | 37 | 554 | 173 | 70 | Active | 1390 | 138 | 417 | 
CNCCCn1c2c(c3ccc(F)cc3c1=O)C(=O)c1cc(OC)cnc1-2 | 608 | 34 | 368 | 202 | 142 | inactive | 263 | 143 | 211 | 
COc1cnc2c(c1)C(=O)c1c-2n(CCCn2ccnc2)c(=O)c2cc(F)ccc12 | 16 | < 10 | 24 | < 10 | < 10 | Active | 43 | < 10 | < 10 | survival at 24 h, 1 µM [10]: 28.8%; survival at 72 h, 0.1 µM [11]: 45.6%; survival at 72 h, 1 µM [12]: 0%; survival at 72 h, 0.01 µM [13]: 87.5%; survival at 120 h, 0.01 µM [14]: 87.5%; survival at 24 h, 0.01 µM [15]: 87.5%; survival at 48 h, 0.1 µM [16]: 62.5%; survival at 24 h, 0.1 µM [17]: 86.2%; survival at 96 h, 0.1 µM [18]: 45.6%; survival at 48 h, 0.01 µM [19]: 87.5%; survival at 48 h, 1 µM [20]: 0%; survival at 120 h, 1 µM [21]: 0%; survival at 10 µM [22]: 0%; survival at 96 h, 0.01 µM [23]: 87.5%; survival at 120 h, 0.1 µM [24]: 45.6%; survival at 96 h, 1 µM [25]: 0%
O=C1c2ccccc2-c2c1c1ccc(Cl)cc1c(=O)n2CCCn1ccnc1 | 74 | 31 |  |  |  | Active |  |  | 110 | 
COc1cnc2c(c1)C(=O)c1c-2n(CCCN2CCOCC2)c(=O)c2cc([N+](=O)[O-])ccc12 |  |  |  |  |  | Active |  |  |  | 
COc1cnc2c(c1)C(=O)c1c-2n(CCCN2CCC(O)CC2)c(=O)c2cc(F)ccc12 | 240 | 31 | 295 | 174 | 142 | inactive | 254 | 89 | 189 | 
COc1cnc2c(c1)C(=O)c1c-2n(CCCN2CCOCC2)c(=O)c2cc(Cl)ccc12 | 180 | 90 | 230 | 410 | 270 | Active | 780 | 160 |  | 
CNCCCn1c2c(c3ccc(Cl)cc3c1=O)C(=O)c1cc(OC)cnc1-2 | 574 | 46 | 730 | 331 | 220 | Active | 1410 | 550 | 1180 | 
O=C1c2ccccc2-c2c1c1ccc([N+](=O)[O-])cc1c(=O)n2CCCn1ccnc1 |  |  |  |  |  | Active |  |  |  | 
COc1cnc2c(c1)C(=O)c1c-2n(CCCNC(C)C)c(=O)c2cc(F)ccc12 | 271 | 31 | 248 | 210 | 107 | Active | 190 | 93 | 164 | 
COc1cnc2c(c1)C(=O)c1c-2n(CCCN2CCCC2)c(=O)c2cc(F)ccc12 | 471 | 48 | 360 | 211 | 212 | Active | 307 | 153 | 241 | 
